# Source: PubChem BioAssay (Johns Hopkins Ion Channel Center)
# An excerpt weighted towards active compounds, which were near 3.7% of everything screened.
# hERG protect: hERG rescue from dofetilide block, primary screen, cell-based, CHO-hERG, FluxOR thallium flux, dofetilide IC70; dofetilide IC70 present; hit rate 0.51% among 310,000; activation (rescue from dofetilide block), less the hit threshold, % at 10 µM; Voltage-gated inwardly rectifying potassium channel KCNH2 (Homo sapiens), Q12809; AID 1511, 2009;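 active = activation above the mean of controls blocked by dofetilide plus 5 SD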;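 also: thallium influx through hERG after potassium depolarization seen as dye fluorescence rise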
# Kir21 inh: inhibitors of mouse Kir2.1 inward-rectifier potassium channel; Inward rectifier potassium channel 2 (Mus musculus), P35561; HEK293-Kir2.1, FluxOR thallium flux fluorescence; stronger effect = lower value; B-score at 10 µM; hit rate 0.85% among 310,000; AID 1672, 2009;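 active = fluorescence ratio B-score at or below minus 3 SD of library scores, with starting-brightness B-score within 2 SD, cut at about -4.2 in these data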;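 also: channel flux triggered by added potassium and thallium sulfate stimulus; B-score of peak minus minimum fluorescence over baseline after thallium stimulus; more negative B-score means stronger Kir2.1 block with less thallium influx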
# KCNK9 block: KCNK9 potassium channel inhibitors, primary screen, HEK293 cells, thallium flux; Potassium channel subfamily K member 9 (Homo sapiens), Q9NPC2; B-score at 10 µM; hit rate 1.2% among 310,000; FluxOR thallium flux fluorescence; stronger effect = lower value;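 active = ratio B-score over 3 SD below the library mean, with starting fluorescence within 5 SD of its mean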;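 also: negative B-score means less thallium flux so channel inhibition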
# Target sequence (Q9NPC2 whole entry, looked up): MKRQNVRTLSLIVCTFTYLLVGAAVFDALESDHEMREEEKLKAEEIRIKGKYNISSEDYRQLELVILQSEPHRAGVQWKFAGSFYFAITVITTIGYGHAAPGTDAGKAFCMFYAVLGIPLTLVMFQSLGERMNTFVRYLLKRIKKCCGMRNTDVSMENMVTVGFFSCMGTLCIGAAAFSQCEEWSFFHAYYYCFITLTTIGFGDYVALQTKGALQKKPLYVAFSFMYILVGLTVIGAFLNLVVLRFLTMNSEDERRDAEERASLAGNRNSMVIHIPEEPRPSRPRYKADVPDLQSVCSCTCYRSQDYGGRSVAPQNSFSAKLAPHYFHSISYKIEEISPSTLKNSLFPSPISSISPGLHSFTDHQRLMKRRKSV
# KCNK3 inh: human KCNK3 channel inhibitors, primary screen, CHO cells, FluxOR thallium flux, B-score. B-score at 10 µM. Potassium channel subfamily K member 3 (Homo sapiens), O14649. hit rate 0.84% among 340,000. FluxOR fluorescence; stronger effect = lower value. AID 602410, 2012;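 active = B-score under library mean minus 4 SD, starting fluorescence ratio at most library mean plus 5 SD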;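 also: more negative B-score means stronger inhibition of thallium flux through KCNK3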
# KCNQ1 inh: inhibitors of human KCNQ1 channel, primary screen, cell-based, thallium flux, high-throughput; Potassium voltage-gated channel subfamily KQT member 1 (Homo sapiens), P51787; CHO-K1 KCNQ1, FluxOR thallium flux fluorescence; stronger effect = higher value; B-score at 10 µM; hit rate 1.3% among 310,000; AID 2642, 2010;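 active = compounds whose thallium flux B-score, printed positive for inhibition, exceeds three library SD while starting fluorescence stays within three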;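 also: channel opened by potassium depolarization with thallium stimulus after 20 min compound exposure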
# KCNQ1 act: potentiators or activators of KCNQ1 channel, primary screen, cell-based, thallium flux, high-throughput | Potassium voltage-gated channel subfamily KQT member 1 (Homo sapiens), P51787 | CHO-K1 KCNQ1, thallium flux FluxOR fluorescence; stronger effect = higher value | B-score at 10 µM | hit rate 0.35% among 310,000;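 active = fluorescence ratio B-score, a plate-corrected score, at least three library SD, with initial intensity B-score within 5 SD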
#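 System: Stable KCNQ1 CHO-K1 line | Incubation: 90 min dye loading and 20 min compound exposure, both at room temperature | Measure: Ratio B score | Medium: Assay buffer for compound exposure, DMSO matched across wells | Compound dosing: Single-concentration screen | Probe or stimulus: K+/Tl+ depolarizing stimulus | Measured by: Kinetic FluxOR fluorescence, 10 s baseline plus 110 s post-stimulus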
# An asterisk follows results filed as active; i = inactive; / = no result shown.
SMILES,hERG protect,Kir21 inh,KCNK9 block,KCNK3 inh,KCNQ1 inh,KCNQ1 act
CCCCc1nc2ccccc2c(=O)n1NC(=O)c1c(O)c2c(n(CC(C)C)c1=O)CCCC2,-4,-0.21,i,i,6*,i
CC(C)Cn1c(N)c(C(=O)COC(=O)c2cnc(Cl)c(Cl)c2)c(=O)n(C)c1=O,-7,0.57,i,i,6*,i
O=C(Nc1ccc(Cl)cc1C(F)(F)F)C(Sc1nnc(-c2cccs2)o1)c1ccccc1 (configuration not stated),-12,1.9,i,i,6*,i
Cc1ccc(C(=O)C2C(c3ccc(-c4ccccc4[N+](=O)[O-])o3)NC(=O)NC2(O)C(F)(F)F)cc1 (configuration not stated),-10,0.01,-10*,i,i,i
COC(=O)c1ccccc1NC(=O)c1ccc(COc2ccccc2)o1,/,/,/,-10*,/,/
N#CC1(NC(=O)COC(=O)C23CC4CC(CC(O)(C4)C2)C3)CCCCC1,-6,-0.75,i,i,i,i
COc1ccc(Cc2nn3c(-c4ccccc4Br)nnc3s2)cc1,-4,1.5,i,i,i,i
CS(=O)(=O)N(Cc1cccc(CN(C(C(=O)O)c2ccccc2)S(C)(=O)=O)c1)C(C(=O)O)c1ccccc1 (configuration not stated),-3,0.97,i,i,i,i
CC(=O)Nc1ccc(C(=O)OCC(=O)N2CCC(Cc3ccccc3)CC2)cc1,/,/,/,i,/,/
CCN(c1nc(N)c(C(=O)N=C(N)N)nc1Cl)C(C)C,-8,-5.7*,i,i,i,i
CC1=C(C(=O)Nc2ccccc2)C(c2ccco2)C(C#N)=C(SCc2ccccc2)N1 (configuration not stated),-12,1.3,i,/,11*,i
COCCOC(=O)C1=C(N)OC2=C(C(=O)CC(C)(C)C2)C1c1cccnc1 (configuration not stated),5.2*,1.3,i,i,i,i
Cc1ccc(Cn2c(O)c(N=NC(=S)Nc3ccccc3F)c3ccccc32)cc1,18*,0.56,i,i,i,i
Cc1ccc(C)c(S(=O)(=O)NCCOC(=O)Nc2sc(=S)n(C)c2C)c1,-4,-2.3,i,i,i,i
O=C(Nc1cccc(NC(=O)c2cccs2)c1)c1ccc(F)cc1,-4,1,-7.4*,i,i,i
CC(=O)c1cnc(Nc2nc(C)c3cc(C)c(C)cc3n2)nc1C,7.7*,0.01,i,i,i,i
CC(=O)N[C@@H](Cc1ccc(O)cc1)CN1C(N)=NC[C@@H]1CC(C)C,-10,0,i,i,i,i
Cc1n[nH]c(C)c1Sc1ccccc1N,2,-0.51,i,i,i,i
O=C1CSC(c2cccc([N+](=O)[O-])c2)N1Cc1ccccc1 (configuration not stated),0,-4.5*,i,i,i,i
CCn1cc(CCC(=O)NCc2ccccc2OC)c2ccccc21,-5,-6.7*,i,i,i,i
COc1cccc(-c2ncc3ccccc3c2COC(=O)c2ccc(C(F)(F)F)cc2)c1,/,/,/,i,/,/
CN(C(=S)NC(=O)c1ccccc1)C1CCCCC1,15*,0.59,i,i,i,11*
COc1ccc(Cl)cc1Nc1nc(-c2sc(NC(=O)C(C)(C)C)nc2C)cs1,-5,0.79,i,i,i,i
C/C(Cl)=C\Cn1c(O)c(N=NC(N)=S)c2ccccc21,15*,0.9,i,i,i,i
O=C(NC1CCN(C(=O)N2c3ccccc3Sc3ccccc32)CC1)c1ccco1,-13,-1.7,i,i,i,i
SMILES,hERG protect,Kir21 inh,KCNK9 block,KCNK3 inh,KCNQ1 inh,KCNQ1 act
COc1ccc(C(=O)NCc2ccc3c(c2)OCO3)cc1S(=O)(=O)N1CCCC1,/,/,/,i,/,/
COc1ccc(CNCCC(c2ccc(OC)cc2)c2ccccc2OC)cc1 (configuration not stated),-11,-11*,i,i,i,i
CC(Oc1ccc(Cl)cc1Cl)C(=O)NC(=S)N1CCc2ccccc21 (configuration not stated),28*,-2.1,i,i,i,9*
CCCn1cnnc1CNC(=O)C1CCC(=O)N(CCCc2ccccc2)C1 (configuration not stated),-3,1.1,i,i,i,i
Cc1ccc(Nc2nc(-c3cccs3)cs2)nc1,6.1*,0.51,i,i,i,i
Cc1ccccc1-c1nc(S(=O)(=O)c2ccc(Br)cc2)c(NCc2cccnc2)o1,-17,0.04,i,-9.1*,i,i
Cc1cc(NC(=O)CCC(=O)N(CCC(C)C)C(C(=O)NCC2CCCO2)c2ccccc2C)no1 (configuration not stated),-6,-0.66,i,i,i,i
COc1ccc(NC(=O)COC(=O)c2ccc(-n3cnnn3)cc2)c([N+](=O)[O-])c1,/,/,/,i,/,/
CNC(=O)c1c(NC(=O)c2ccc(S(=O)(=O)N(C)c3ccccc3)cc2)sc2c1CCN(C(C)C)C2,-18,-4.5,-8.1*,/,i,i
O=C(NC1CCCCC1)N1CCCc2ccccc21,-10,-1.3,i,i,i,i
O=C(COC(=O)/C=C/c1ccccc1Cl)NC1CCCC1,/,/,/,i,/,/
CCN(C(=O)COC(=O)c1cc(-c2cccc3ccccc23)nc2ccccc12)C1CCS(=O)(=O)C1 (configuration not stated),-7,-0.15,-7.1*,i,i,i
C=CCn1c(Br)nc2c1c(=O)n(C)c(=O)n2C,-7,2,i,i,i,i
Cc1ccc([C@@H]2CC=C(C(=O)O)[C@H](c3cccc(F)c3)N2S(=O)(=O)c2ccccc2C)cc1,/,/,/,i,/,/
Cc1c(N=C2N=C(NC(=O)NC(C)(C)C)c3ccccc32)c(=O)n(-c2ccccc2)n1C,-3,2.1,i,i,i,i
COc1ccc(CN(C)C(=O)c2cc(-c3ccccc3)nc3ccc(C)cc23)c(OC)c1OC,-34,-0.8,i,i,6*,i
COc1ccccc1C(=O)OCC(=O)NC(=O)NCc1ccccc1,-6,-0.9,i,i,i,i
CCOCCCNC(=O)C(NC(=O)Cc1cccs1)c1ccc(C)cc1 (configuration not stated),12*,0.23,i,i,i,i
COc1ccc(/C=N/NC(=O)c2nnn(-c3nonc3N)c2-c2cccs2)c(OC)c1,-2,0.65,i,i,i,i
Cc1ccccc1CSc1nccn1-c1ccccc1,-8,-4.4*,i,i,i,i
